Measured values as given in ChEMBL document CHEMBL5236607, “Membrane-Active Cyclic Amphiphilic Peptides: Broad-Spectrum Antibacterial Activity Alone and in Combination with Antibiotics” (J Med Chem, 2022).
Activity calls are given as the source filed them. No cut-off for these calls is given here. Peptide text beside a SMILES is read from it.

Assays:
Staphylococcus aureus [1] = test: Induction of resistance development in Staphylococcus aureus ATCC 29213 assessed as increase in MIC by microtiter plate reader assay; assay type: functional, organism-based
How it was run: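 Serial passage resistance assay with 2-fold microdilution MICs in 96-well plates. Each passage takes the well with the highest concentration still permitting growth, adjusts it to 0.5 McFarland, and dilutes it to a final 5 × 10^5 CFU/mL for the next passage. Eighteen passages; MIC recorded at each. Triplicate.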

Pseudomonas aeruginosa [2] = test: Synergistic antibacterial activity against Pseudomonas aeruginosa ATCC […] incubated for 24 hrs in presence of tobramycin by checkerboard assay; assay type: functional
Pseudomonas aeruginosa [3] = test: Synergistic antibacterial activity against Pseudomonas aeruginosa ATCC […] fractional inhibitory concentration incubated for 24 hrs in presence of polymyxin B by checkerboard assay; assay type: functional
Staphylococcus aureus [4] = test: Synergistic antibacterial activity against methicillin resistant Staphylococcus aureus ATCC BAA-1556 assessed as fractional inhibitory concentration index incubated for 24 hrs in presence of tobramycin by checkerboard assay; assay type: functional
How it was run: (§1)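 Checkerboard assay. Inoculum from an LB overnight culture at 0.5 McFarland, diluted 1/150 in MH media. […] Incubated 37 °C for 24 h. FICI = MIC combination/MIC alone summed over both agents. Triplicate.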

Klebsiella pneumoniae [5] = test: Antibacterial activity against Klebsiella pneumoniae ATCC 700603 after 24 hrs by microbroth dilution method; assay type: functional
Escherichia coli [6] = test: Synergistic antibacterial activity against Escherichia coli ATCC 25922 assessed as fractional inhibitory concentration incubated for 24 hrs in presence of tobramycin by checkerboard assay; assay type: functional
How it was run: (§2)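 Checkerboard assay in MH broth. Inoculum from an LB overnight culture set to 0.5 McFarland and diluted 1/150. […] Each agent was also titrated alone. Incubation 24 h at 37 °C. FIC = combination MIC/individual MIC; FICI = sum of the FICs. Triplicate.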

Staphylococcus aureus [7] = test: Synergistic antibacterial activity against methicillin resistant Staphylococcus aureus ATCC BAA-1556 fractional inhibitory concentration incubated for 24 hrs in presence of levofloxacin by checkerboard assay; assay type: functional; how it was run: as §1
Staphylococcus aureus [8] = test: Synergistic antibacterial activity against methicillin resistant Staphylococcus aureus ATCC BAA-1556 fractional inhibitory concentration index incubated for 24 hrs in presence of levofloxacin by checkerboard assay; assay type: functional; how it was run: as §1
Escherichia coli [9] = test: Synergistic antibacterial activity against Escherichia coli ATCC 25922 assessed as fractional inhibitory concentration index incubated for 24 hrs in presence of tobramycin by checkerboard assay; assay type: functional; how it was run: as §2
Escherichia coli [10] = test: Bactericidal activity against Escherichia coli assessed as reduction in bacterial cells at 4 times MIC after 2 hrs by time kill assay; assay type: functional; set-up: scale not given: the % may be the effect or the level left
How it was run: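 Samples taken at time points from 0 to 24 h, serially diluted and plated on MH agar. CFU counted after 24 h at 37 °C. Untreated culture served as control. Two independent experiments in triplicate.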

[11] = Membrano-lytic effect in mammalian membrane mimic DOPC/cholesterol (10:1) large unilamellar vesicles assessed as calcein leakage measured at 5 to 50 microg/ml measured after 100 mins by multimode microplate reader assay; assay type: cell membranes; details: dose 5-50 µg/ml
How it was run: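 Calcein (70 mM) loaded into extruded 100 nm LUVs: DOPC:DOPG 7:3 (w/w) as the bacterial mimic, DOPC/cholesterol 10:1 (w/w) as the mammalian mimic. Free dye removed by gel filtration. Liposomes at 40 μM final lipid in PBS mixed 1:1 with peptide (5–50 μg/mL). Fluorescence (ex 490/em 520 nm) read every 10 min for 100 min; Triton X-100 defines 100% release. Triplicate.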

Klebsiella pneumoniae [12] = test: Synergistic antibacterial activity against Klebsiella pneumoniae ATCC BAA-1705 fractional inhibitory concentration incubated for 24 hrs in presence of meropenem by checkerboard assay; assay type: functional; how it was run: as §2
Staphylococcus aureus [13] = test: Bactericidal activity against methicillin resistant Staphylococcus aureus assessed as reduction in bacterial cells at 4 times MIC after 2 hrs by time kill assay; assay type: functional; set-up: scale not given: the % may be the effect or the level left
How it was run: (§3)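 Time-kill in Müller–Hinton media. […] Aliquots taken at 0–24 h, serially diluted and plated on MH agar. CFU counted after 24 h at 37 °C. Two independent experiments in triplicate.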

Staphylococcus aureus [14] = test: Bactericidal activity against methicillin resistant Staphylococcus aureus assessed as reduction in bacterial cells by time kill assay; assay type: functional, organism-based; details: TDE = time-dependent effect; how it was run: as §3
Klebsiella pneumoniae [15] = test: Antibacterial activity against multidrug resistant Klebsiella pneumoniae 1188718 after 24 hrs by microbroth dilution method; assay type: functional
[16] = Therapeutic index, ratio of cytotoxicity against human HEKa to MIC for methicillin resistant Staphylococcus aureus
Cell membrane [17] = test: Membrano-lytic activity against Escherichia coli assessed as loss of membrane fluidity at 4 times MIC after 1 hr by SEM analysis; assay type: subcellular
How it was run: (§4)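 E. coli ATCC BAA-2452 from overnight culture, suspended at 10^7 CFU/mL in 10 mM PBS pH 7.4. […] Fixed in 4% glutaraldehyde in cacodylate buffer pH 7.4 for 3 h at 4 °C, ethanol-dehydrated, HMDS-dried, Au/Pd-coated, then imaged by FE-SEM.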

Pseudomonas aeruginosa [18] = test: Synergistic antibacterial activity against Pseudomonas aeruginosa ATCC […] incubated for 24 hrs in presence of polymyxin B by checkerboard assay; assay type: functional; how it was run: as §1
Klebsiella pneumoniae [19] = test: Antibacterial activity against carbapenem resistant Klebsiella pneumoniae ATCC BAA 1705 after 24 hrs by microbroth dilution method; assay type: functional
Staphylococcus aureus [20] = test: Synergistic antibacterial activity against methicillin resistant Staphylococcus aureus ATCC BAA-1556 assessed as fractional inhibitory concentration incubated for 24 hrs in presence of tobramycin by checkerboard assay; assay type: functional; how it was run: as §1
Cell membrane [21] = test: Membrano-lytic activity against methicillin resistant Staphylococcus aureus assessed as change in morphology at 4 times MIC after 1 hr by SEM analysis; assay type: subcellular
Pseudomonas aeruginosa [22] = test: Synergistic antibacterial activity against Pseudomonas aeruginosa ATCC […] assessed as fractional inhibitory concentration incubated for 24 hrs in presence of tobramycin by checkerboard assay; assay type: functional
Cell membrane [23] = test: Membrano-lytic activity against Escherichia coli assessed as change in morphology at 4 times MIC after 1 hr by SEM analysis; assay type: subcellular; how it was run: as §4
Pseudomonas aeruginosa [24] = test: Synergistic antibacterial activity against Pseudomonas aeruginosa ATCC […] fractional inhibitory concentration index incubated for 24 hrs in presence of polymyxin B by checkerboard assay; assay type: functional
Escherichia coli [25] = test: Synergistic antibacterial activity against Escherichia coli ATCC 25922 fractional inhibitory concentration index incubated for 24 hrs in presence of Ciprofloxacin by checkerboard assay; assay type: functional; how it was run: as §2
Staphylococcus aureus [26] = test: Synergistic antibacterial activity against methicillin resistant Staphylococcus aureus ATCC BAA-1556 fractional inhibitory concentration incubated for 24 hrs in presence of Ciprofloxacin by checkerboard assay; assay type: functional; how it was run: as §1
Escherichia coli [27] = test: Synergistic antibacterial activity against Escherichia coli ATCC 25922 fractional inhibitory concentration incubated for 24 hrs in presence of meropenem by checkerboard assay; assay type: functional; how it was run: as §1
Escherichia coli [28] = test: Synergistic antibacterial activity against Escherichia coli ATCC 25922 fractional inhibitory concentration incubated for 24 hrs in presence of Ciprofloxacin by checkerboard assay; assay type: functional; how it was run: as §2
Escherichia coli [29] = test: Synergistic antibacterial activity against Escherichia coli ATCC 25922 fractional inhibitory concentration incubated for 24 hrs in presence of metronidazole by checkerboard assay; assay type: functional; how it was run: as §2
Escherichia coli [30] = test: Synergistic antibacterial activity against Escherichia coli ATCC 25922 fractional inhibitory concentration index incubated for 24 hrs in presence of metronidazole by checkerboard assay; assay type: functional; how it was run: as §2
Staphylococcus aureus [31] = test: Synergistic antibacterial activity against methicillin resistant Staphylococcus aureus ATCC BAA-1556 fractional inhibitory concentration incubated for 24 hrs in presence of polymyxin B by checkerboard assay; assay type: functional; how it was run: as §1

**Q.** With `N=C(N)NCCC[C@@H]1NC(=O)[C@H](CCCNC(=N)N)NC(=O)[C@H](CCCNC(=N)N)NC(=O)[C@H](Cc2c[nH]c3ccccc23)NC(=O)[C@H](Cc2c[nH]c3ccccc23)NC(=O)[C@H](Cc2c[nH]c3ccccc23)NC(=O)[C@H](Cc2c[nH]c3ccccc23)NC(=O)[C@H](CCCNC(=N)N)NC(=O)[C@H](CCCNC(=N)N)NC1=O` as the compound, how does the Activity (Staphylococcus aureus [1]) read?
**A.** The Activity was “inactive”.

**Q.** And the MIC (Pseudomonas aeruginosa [2])?
**A.** The MIC was 0.125 µg/mL.

**Q.** And the FIC (Pseudomonas aeruginosa [3])?
**A.** The FIC was 0.125.

**Q.** And the “fractional inhibitory concentration index (FICI)” value (Staphylococcus aureus [4])?
**A.** The value was 0.5.

**Q.** And the MIC (Klebsiella pneumoniae [5])?
**A.** Its MIC is > 64 µg/mL.

**Q.** What about the FIC (Escherichia coli [6]) of the same compound?
**A.** Its FIC is 0.25.

**Q.** And the FIC (Staphylococcus aureus [7])?
**A.** Its FIC is 0.25.

**Q.** And the “fractional inhibitory concentration index (FICI)” value (Staphylococcus aureus [8])?
**A.** Its value is 0.5.

**Q.** What about the “fractional inhibitory concentration index (FICI)” value (Escherichia coli [9]) of the same compound?
**A.** Its value is 0.5.

**Q.** And the Activity (Escherichia coli [10])?
**A.** Its Activity is 100%.

**Q.** What about the Activity [11] of the same compound?
**A.** Its Activity is 13%.

**Q.** And the FIC (Klebsiella pneumoniae [12])?
**A.** Its FIC is 0.25.

**Q.** What about the Activity (Staphylococcus aureus [13]) of the same compound?
**A.** The Activity was 100%.

**Q.** And the Activity (Staphylococcus aureus [14])?
**A.** The Activity was “Tde”.

**Q.** And the MIC (Klebsiella pneumoniae [15])?
**A.** The MIC was > 64 µg/mL.

**Q.** And the TI [16]?
**A.** The TI was 63.

**Q.** What about the Activity (Cell membrane [17]) of the same compound?
**A.** The Activity was “Active”.

**Q.** What about the MIC (Pseudomonas aeruginosa [18]) of the same compound?
**A.** Its MIC is 0.125 µg/mL.

**Q.** What about the MIC (Klebsiella pneumoniae [19]) of the same compound?
**A.** Its MIC is > 64 µg/mL.

**Q.** And the FIC (Staphylococcus aureus [20])?
**A.** Its FIC is 0.25.

**Q.** What about the Activity (Cell membrane [21]) of the same compound?
**A.** The Activity was “Active”.

**Q.** And the FIC (Pseudomonas aeruginosa [22])?
**A.** The FIC was 0.25.

**Q.** What about the Activity (Cell membrane [23]) of the same compound?
**A.** Its Activity is “Active”.

**Q.** What about the “fractional inhibitory concentration index (FICI)” value (Pseudomonas aeruginosa [24]) of the same compound?
**A.** The value was 0.375.

**Q.** With `N=C(N)NCCC[C@@H]1NC(=O)[C@H](CCCNC(=N)N)NC(=O)[C@H](CCCNC(=N)N)NC(=O)[C@H](CCCNC(=N)N)NC(=O)[C@H](Cc2c[nH]c3ccccc23)NC(=O)[C@H](Cc2c[nH]c3ccccc23)NC(=O)[C@H](Cc2c[nH]c3ccccc23)NC(=O)[C@H](Cc2c[nH]c3ccccc23)NC(=O)[C@H](CCCNC(=N)N)NC(=O)[C@H](CCCNC(=N)N)NC1=O` (cyclo(RRRRRRWWWW)) as the compound, how does the “fractional inhibitory concentration index (FICI)” value (Escherichia coli [25]) read?
**A.** The value was 0.375.

**Q.** And the FIC (Staphylococcus aureus [26])?
**A.** Its FIC is 0.25.

**Q.** What about the FIC (Escherichia coli [27]) of the same compound?
**A.** The FIC was 0.125.

**Q.** And the FIC (Escherichia coli [28])?
**A.** The FIC was 0.125.

**Q.** What about the FIC (Escherichia coli [29]) of the same compound?
**A.** The FIC was 0.125.

**Q.** And the “fractional inhibitory concentration index (FICI)” value (Escherichia coli [30])?
**A.** The value was 0.625.

**Q.** What about the FIC (Staphylococcus aureus [31]) of the same compound?
**A.** Its FIC is 0.063.
